# Measured values: ChEMBL document CHEMBL5154634, “A Modular Synthetic Route Involving N-Aryl-2-nitrosoaniline Intermediates Leads to a New Series of 3-Substituted Halogenated Phenazine Antibacterial Agents” (J Med Chem, 2021)
# Active and inactive are the calls of the source. No cut-off for these calls is given here.
# Tests used:
# [1] = test system: Staphylococcus aureus; test: Antibacterial activity against methicillin-resistant Staphylococcus aureus BAA-44 assessed as bacterial growth inhibition incubated for 16 hrs by broth microdilution susceptibility test; type: functional
# How it was run: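 CLSI broth microdilution with 11 twofold dilutions (0.05–50 μM). Medium was LB for the staphylococci and BHI for VRE 700221. About 10^5 cells per well from a log-phase culture. […] DMSO vehicle up to 0.5% v/v. At least three independent experiments.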
# [2] = test system: Enterococcus faecalis; test: Antibacterial activity against Enterococcus faecalis OG1RF ATCC 47077 assessed as bacterial growth inhibition incubated for 16 hrs by broth microdilution susceptibility test; type: functional
# [3] = test system: Mycobacterium tuberculosis; test: Antibacterial activity against Mycobacterium tuberculosis H37Ra ATCC 25177 assessed as bacterial growth inhibition incubated for 7 days by absorbance based analysis; type: functional; conditions: H37Ra ATCC 25177, 168 h, time 7 day
# How it was run: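 H37Ra grown 2 weeks in Middlebrook 7H9, then diluted to OD600 0.01. Compounds added in twofold dilutions, final 0.024–50 μM, with 0.5% DMSO and streptomycin as positive control. Incubated 7 days at 37 °C. MIC is the lowest concentration with no growth, with OD600 recorded. At least three independent experiments.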
# [4] = test system: Streptococcus pneumoniae; test: Antibacterial activity against Streptococcus pneumoniae ATCC 6303 assessed as bacterial growth inhibition incubated for 16 to 20 hrs by turbidity based analysis; type: functional; conditions: time 16-20 hrs
# [5] = test system: J774; test: Cytotoxicity against mouse J774 cells assessed as reduction in cell viability […] by Alamar blue assay; type: toxicity, cell-based
# [6] = test system: Staphylococcus aureus; test: Antibiofilm activity against methicillin-resistant Staphylococcus aureus BAA-1707 biofilms assessed as biofilm eradication incubated for 24 hrs followed by incubation for 24 hrs in fresh medium by Calgary biofilm device assay; type: functional
# How it was run: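 Calgary biofilm device. Mid-log culture diluted 1000-fold in TSB with 0.5% glucose; biofilms grown on pegs 24 h at 37 °C. Pegs washed and challenged with twofold compound dilutions for 24 h at 37 °C, then moved to fresh medium for 24 h. MBEC is the lowest concentration leaving wells non-turbid. At least three independent experiments.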
# [7] = test system: Staphylococcus epidermidis; test: Antibiofilm activity against methicillin-resistant Staphylococcus epidermidis ATCC 35984 biofilms assessed as reduction of viable biofilm cells at MBEC measured by CBD assay; type: functional
# How it was run: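 After the Calgary biofilm device assay, treated and untreated pegs were removed, sonicated 30 min in PBS and plated for CFU per peg. Log10 reduction of viable biofilm cells at the MBEC determined by comparison with untreated pegs. At least three independent experiments.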
# [8] = test system: Staphylococcus aureus; test: Induction of iron starvation in methicillin-resistant Staphylococcus aureus BAA-1707 biofilms assessed as upregulation of sfaA gene expression at 1/10XMBEC incubated for 4 hrs by RT-qPCR analysis; type: functional
# How it was run: (§1)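 MRSA BAA-1707 grown in TSB with 0.5% glucose to OD600 ~0.8–1.0, then biofilms formed 20 h at 37 °C statically in gelatin-coated 24-well plates. Biofilms treated 4 h at 37 °C with compound (1 μM or 1/10 MBEC) or DMSO vehicle. RNA extracted; only RIN ≥7 samples used. One-step SYBR RT-qPCR; ΔCT normalised to ptaA. Three independent experiments.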
# [9] = test system: Staphylococcus aureus; test: Induction of iron starvation in methicillin-resistant Staphylococcus aureus BAA-1707 biofilms assessed as upregulation of isdB gene expression at 1/10XMBEC incubated for 4 hrs by RT-qPCR analysis; type: functional; how it was run: as §1
# [10] = test system: Staphylococcus aureus; test: Induction of iron starvation in methicillin-resistant Staphylococcus aureus BAA-1707 biofilms assessed as upregulation of MW0695 gene expression at 1/10XMBEC incubated for 4 hrs by RT-qPCR analysis; type: functional; how it was run: as §1
# [11] = Binding affinity to Fe2+ assessed as compound-Fe2+ complex formation by UV-vis spectroscopy
# [12] = test system: Staphylococcus aureus; test: Antibacterial activity against methicillin-resistant Staphylococcus aureus clinical isolate 1 assessed as bacterial growth inhibition; type: functional
# [13] = test system: Staphylococcus aureus; test: Antibacterial activity against methicillin-resistant Staphylococcus aureus 156 assessed as bacterial growth inhibition; type: functional
# [14] = test system: Staphylococcus epidermidis; test: Antibiofilm activity against methicillin-resistant Staphylococcus epidermidis ATCC 35984 biofilms assessed as reduction of viable biofilm cells at 3.13 uM measured by CBD assay; type: functional
compound,measurement,setting,value
Cc1cccc2nc3c(O)c(Br)c(Cl)c(Br)c3nc12,MIC,[1],0.08 µM
same,MIC,[2],0.2 µM
same,MIC,[4],0.5 µM
same,IC50,[5],> 200 µM
same,MBEC,[6],1.56 µM
same,Activity,[7],3.65 log10CFU
same,Activity,[8],Active
same,Activity,[9],Active
same,Activity,[10],Active
same,Activity,[11],Active
same,MIC,[12],0.06 µM
same,MIC,[13],0.06 µM
same,Activity,[14],5 log10CFU
